An excerpt weighted towards active compounds, which were near 4.6% of everything screened.
WT yeast gro inh: growth inhibition of WT strain, primary screen, mitochondrial fusion inhibitor project, WT and mutant strains, chemical genetic; mitochondrial fusion phenotypic screen; inhibition, % at 10 µM; 190,000 tested, 2.1% active; in the data active means inhibition above about 58%; tested in S. cerevisiae
NCF1 inh: p47phox/p22phox peptide binding inhibitors, primary screen, biochemical, uHTS, NADPH oxidase regulatory subunit | Neutrophil cytosol factor 1 (Homo sapiens), P14598 | fluorescence polarization, 2 h | inhibition, % at 24.7 µM | 220,000 tested, 0.53% active | AID 1274, 2008;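 active means inhibition above about 30%, limit read from the data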;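 further: 0% = p47phox with labelled peptide and 100% = labelled peptide alone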
Target sequence (P14598 whole entry, looked up): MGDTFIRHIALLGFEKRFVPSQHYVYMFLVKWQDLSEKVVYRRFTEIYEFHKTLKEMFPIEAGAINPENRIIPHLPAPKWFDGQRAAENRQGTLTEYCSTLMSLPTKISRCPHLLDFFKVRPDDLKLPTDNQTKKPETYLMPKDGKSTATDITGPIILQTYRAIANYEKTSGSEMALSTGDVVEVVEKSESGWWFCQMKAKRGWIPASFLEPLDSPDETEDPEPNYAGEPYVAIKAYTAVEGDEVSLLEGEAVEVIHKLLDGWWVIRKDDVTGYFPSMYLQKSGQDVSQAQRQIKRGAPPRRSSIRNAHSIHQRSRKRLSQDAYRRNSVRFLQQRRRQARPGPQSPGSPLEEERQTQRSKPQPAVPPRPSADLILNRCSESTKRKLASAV
Calb biofilm kill: clotrimazole potentiators killing C. albicans biofilm, primary screen, 4-compound mixtures | C. albicans biofilm persisters + clotrimazole, fluorescence viability; primary screen in compound mixtures of four per well | 120,000 tested, 0.02% active | inhibition, % at 7.6 µM | AID 1242, 2008;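 active means inhibition above 30.3% in the primary screen of four-compound pools, then above 30% when the compound was retested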;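 further: compounds exposed to preformed 24 h biofilms for 48 h; 0% = untreated biofilm control and 100% = clotrimazole plus chlorhexidine kill blank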
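Assay system: C. albicans biofilms / Medium: RPMI/MOPS medium, pH 7.0 / Schedule: biofilm formation 24 h, compound exposure 48 h, 37 °C / Measured by: Alamar Blue fluorescence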
Hck Nef HTS: inhibitors of Nef-activated human Hck kinase, primary screen, biochemical, Z-Lyte FRET, 384-well, Hck-YEEI | Recombinant Hck-YEEI plus Nef, Z-Lyte FRET kinase assay | inhibition, % at 20 µM | 220,000 tested, 0.68% active | AID 463187, 2010;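 active means Hck-Nef kinase inhibition above about 50%, limit read from the data; inactive means inhibition below that limit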;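 further: 0% = DMSO with Hck plus Nef and 100% = Hck alone without Nef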
Arbovirus inh: antivirals against arbovirus infection, primary screen, cell-based, full library, 10K replicate subset | 200,000 tested, 0.37% active | arbovirus infection cell-based antiviral screen | AID 1251, 2008 | inhibition, % at 10 µM; in the data active means inhibition above about 30%
RAM network inh: inhibitors of the yeast RAM network, primary screen, dse1pr::URA3 reporter, 5-FOA selection. 190,000 tested, 1.8% active. inhibition, % at 50 µM. S. cerevisiae dse1pr::URA3 reporter, 5-FOA growth OD615, 2 d; analog-sensitive cbk1-as2 kinase mutant strain;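 active means inhibition above a set limit, 3 SD over mean compound inhibition, cut at about 8.4% in these data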;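 further: 0% = DMSO-only wells with no growth and 100% = 10 µM 1-NA-PP1 full growth; inhibition rescues growth on 5-FOA so higher OD means more RAM inhibition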
RAM efflux-def: 5-FOA growth of efflux-deficient control yeast, dose response, counter-screen for RAM network inhibitor project, S. cerevisiae, OD615. max inhibition, %. S. cerevisiae efflux-deficient reporter strain, 5-FOA growth OD615, 2 days. shares compounds with RAM network inh. AID 1305, 2008. 1,200 tested, under 10 active; call rule not given here;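 further: plate controls were vehicle for no effect and reference inhibitor for full effect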
The depositor's hits bear a star; / = no result given.

SMILES	WT yeast gro inh	NCF1 inh	Calb biofilm kill	Hck Nef HTS	Arbovirus inh	RAM network inh	RAM efflux-def
Cc1csc2c(SCC(=O)NNC(=O)C(Cl)Cl)ncnc12	/	-45.0	33.0	7.7	/	/	/
O=C(Nc1ccc(Cl)c([N+](=O)[O-])c1)C(Sc1ccccc1)c1ccccc1 (centres undefined)	79.9*	-13.4	-2.1	0.8	-32.0	15.4*	1.5
Cc1ccccc1NC(=O)CCCSc1nc2ccccc2s1	49.4	-20.4	6.2	1.1	2.4	18.1*	2.0
COc1ccc(-c2ccc(-c3noc(C4CCCCC4)n3)c(OC)n2)cc1	-13.1	-52.1	/	1.3	15.4	15.8*	5.3
CCCCNC(=O)CN1C(=O)NC(CCc2ccccc2)C1=O (centres undefined)	10.2	3.8	15.7	-23.8	1.0	-0.4	/
CCOC(=O)c1[nH]c(C)c(/C(O)=C2\C(=O)C(=O)N(CCCN(C)C)C2c2cccnc2)c1C (centres undefined)	13.3	-3.4	/	1.4	3.1	-0.1	/
Cc1cc(NC(=O)CSc2nc3ccsc3c(=O)n2Cc2ccccn2)n[nH]1	7.1	-15.9	/	-1.0	3.9	19.8*	1.1
O=C(/C=C/c1ccc2c(c1)OCO2)NCCSCc1ccc(Cl)cc1Cl	46.5	-7.2	/	-0.7	-38.1	12.2*	2.9
CC1CCc2onc(C(=O)NCc3ccco3)c2C1 (centres undefined)	1.1	-7.5	20.3	22.3	2.1	1.6	/
CN(C)/C=C/C(=O)c1ccc(N2CCN(c3ncc(C(F)(F)F)cc3Cl)CC2)cc1	49.6	0.4	/	-0.7	-42.0	6.7	/
CCC(=O)c1ccc(/C=C/c2nc3ccccc3n2C)o1	17.2	-16.6	15.8	-1.7	-2.7	1.3	/
O=C(COC(=O)c1ccc(-c2ccccc2)cc1)Nc1ccccc1-c1ccccc1	20.7	-9.2	-0.1	2.8	-7.5	11.8*	3.5
Cc1ccccc1OCCC(=O)Nc1cccc(S(=O)(=O)Nc2ccccc2Cl)c1	47.7	-12.5	19.3	-67.9	17.1	17.4*	2.8
O=C(N/N=C/c1cccc(NC(=O)c2ccc(Cl)cc2)c1)c1cccc(O)c1	/	-18.1	20.2	25.5	/	/	/
CCCOC(=O)c1ccc(Oc2cn[nH]c2-c2ccc(OCC)cc2O)cc1	-11.5	-2.3	/	0.1	-28.9	2.8	/
COc1cc2c(cc1NC(=O)C(C)Sc1ccc(C)cc1)oc1ccccc12 (centres undefined)	12.8	-10.8	/	0.2	-4.2	13.7*	3.9
CCN(CC)c1nc(N)c([N+](=O)[O-])c(NCCO)n1	-16.0	0.1	3.1	0.6	-0.5	0.5	/
COc1ccc(Br)cc1C(=O)Nc1ccccc1-c1ccccc1	28.6	1.9	/	-1.5	12.6	12.0*	3.4
COC(=O)C(Cc1ccccc1)NC(=O)C12CC3CC(CC(C3)C1)C2 (centres undefined)	-5.2	-4.0	6.7	14.8	-12.0	1.3	/
CC(=O)OCC1OC(n2ncc(=O)n(Cc3ccccc3)c2=O)C(OC(C)=O)C1OC(C)=O (centres undefined)	-6.7	0.9	11.6	17.3	-5.4	-0.5	/
Cc1ccc(N(CCCCN2C(=O)c3ccccc3C2=O)C(=O)c2cccs2)cc1	-5.1	-20.9	/	0.8	7.7	11.8*	3.3
CCOC(=O)c1sc(NC(=O)CSc2nnc(-c3ccc(OC)cc3)n2CCOC)nc1C	-1.9	-14.0	/	-0.2	-5.0	12.4*	1.5
COc1ccc(S(=O)(=O)N2CCCC(C(F)(F)F)C2)cc1 (centres undefined)	-16.4	-4.5	13.3	25.9	15.4	0.1	/
CC(C)[C@H](NS(=O)(=O)c1ccccc1)C(=O)OCC(=O)Nc1ccccc1Sc1ccccc1	44.0	-2.6	6.2	4.3	10.3	14.9*	5.6
CSCCC(NS(=O)(=O)c1ccc2ccccc2c1)C(=O)OCC(=O)c1ccc(C(C)C)cc1 (centres undefined)	29.5	-90.7	15.8	-1.1	7.9	15.4*	3.9
SMILES	WT yeast gro inh	NCF1 inh	Calb biofilm kill	Hck Nef HTS	Arbovirus inh	RAM network inh	RAM efflux-def
NC(=O)N/N=C/c1c(F)cccc1F	-10.6	6.2	11.4	3.6	7.2	1.6	/
CCC1(C)CC(CCNS(=O)(=O)c2ccc(C)cc2)(c2ccc(C)cc2)CCO1 (centres undefined)	22.3	-22.0	/	1.0	-30.7	15.9*	3.6
O=C1c2ccccc2C(=O)N1/N=C/c1ccc(O)c(O)c1	-13.2	-12.5	10.8	3.6	-2.3	0.9	/
CCCCn1nnc(NC(=S)NC(=O)c2ccc(-c3cccc(Cl)c3Cl)o2)n1	77.6*	-31.2	5.3	-1.6	-1.2	13.5*	4.7
Clc1ccc(SCCOCCN2CCCCC2)cc1	11.7	-3.6	5.0	4.0	-29.1	-0.9	/
CCCOc1ccc(-c2nn(-c3ccccc3)cc2/C=C2\SC(=S)N(C3CCS(=O)(=O)C3)C2=O)cc1 (centres undefined)	-36.7	-49.4	/	-1.2	7.2	6.3	/
O=C(CSc1nnc(SCc2ccc(Cl)cc2)s1)c1ccc2c(c1)OCO2	18.9	-21.1	8.6	1.9	-18.6	16.3*	1.8
CCCC1S/C(=N/N=C/c2ccc(OC)cc2)N(Cc2ccc(OC)cc2)C1=O (centres undefined)	15.6	-9.5	/	0.4	11.3	13.2*	6.5
COc1ccc2nc(C)cc(Sc3nc4ccccc4s3)c2c1	/	-22.4	20.0	-19.7	/	/	/
COc1ccc(CC(=O)NNC(=O)c2cccnc2)cc1OC	4.1	2.0	25.2	24.9	2.8	0.5	/
COc1ccc2c(c1)CCc1c(C(=O)NCCc3ccc(OC)c(OC)c3)noc1-2	-3.4	3.4	/	12.6	7.7	13.6*	6.5
O=C(NC(=S)N(Cc1ccccc1)Cc1ccccc1)c1ccccc1F	3.6	6.1	/	2.2	-12.1	11.9*	1.1
O=C(NCC1CCCO1)C1CCN(C2CCN(C(=O)Cc3ccsc3)CC2)CC1 (centres undefined)	-3.0	0.1	11.6	3.9	6.9	0.4	/
O=S(=O)(Nc1nc2ccccc2nc1Nc1ccc2c(c1)OCCO2)c1cccs1	32.3	-22.4	/	9.1	26.0	11.5*	1.2
COCCN1Cc2cccc(C(=O)NCc3cccs3)c2C1=O	-0.6	5.5	10.1	7.1	2.6	-0.2	/
C=CCNC(=S)N/N=C/c1ccc(N(CC)Cc2ccccc2)cc1	69.2*	-8.1	6.8	9.7	-17.2	15.1*	3.1
O=C(/C=C/c1cccc([N+](=O)[O-])c1)NCCSCc1ccccc1Cl	39.3	-8.6	11.2	1.8	-18.5	11.7*	2.0
